# Assay outcomes: PubChem, several laboratories
# The full list was thinned out, with hits kept by preference.
# Diaphorase inh = counter-screen for diaphorase-based assays: diaphorase inhibitors and chemical oxidizers. inhibition, % at 20 µM. hit rate 0.69% among 190,000. AID 1217. diaphorase resazurin-to-resorufin fluorescence, NADH, 16 min; bacterial (C. kluyveri) enzyme, not human;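 active = primary screen inhibition at 20 µM above a set limit, cut at about 50% in these data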;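 also: plate controls were DMSO with full reaction for no effect and wells lacking NADH for full effect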
#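 Assay system: diaphorase enzyme from Clostridium kluyveri. Quantity: enzyme working solution with 0.14 U/mL diaphorase. Schedule: reaction incubation of 16 min at room temperature. Technique: resorufin fluorescence, excitation 544 nm, emission 590 nm. Controls: No-NADH positive control and DMSO neutral control.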
# Lmaj promast = inhibitors of Leishmania major promastigote growth; Leishmania major promastigotes, resazurin fluorescence viability; inhibition, % at 10 µM; hit rate 9% among 200,000;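 also: promastigotes grown with compound for 44 hours at 28 °C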
# DTT redox prof = compounds producing H2O2 with reducing agent – biochemical, NIH compound library profiling, artefact control for MLSCN library redox annotation, primary screen; DTT-dependent redox cycling H2O2, phenol red/HRP absorbance; 100% = 100 µM peroxide control, 0% = buffer; activation, % at 10 µM; hit rate 0.03% among 200,000; AID 878;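 active = activation of at least 50% relative to the plate's high and low controls in the primary single-dose screen; inactive = activation below 50%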;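 also: compound incubated with DTT at 0.8 mM final as the reducing agent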
# G6PDH CS = counter-screen for G6PDH assay hits: L. mesenteroides G6PDH inhibition; Purified L. mesenteroides G6PDH, diaphorase/resazurin coupled fluorescence, 45 min; inhibition, % at 5 µM; hit rate 0.12% among 200,000; AID 1020
# Diaphorase act = counter-screen for diaphorase-based assays: diaphorase activators and chemical reducers; hit rate 0.005% among 190,000; AID 1229; Diaphorase/resazurin coupled assay, resorufin fluorescence, 16 min; hits give high values; 1 = vehicle wells, 0 = NADH-free wells; activation factor at 20 µM;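 active = diaphorase activity raised at least twofold by the compound at 20 µM; inactive = activation factor below 2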
#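 Material: Clostridium kluyveri diaphorase, purified enzyme; Quantity: enzyme 0.07 U/mL final; Medium: HEPES pH 7.4 buffer with MgCl2 and Tween 20; Dosing: single compound dose of 20 µM, 1% DMSO final; Schedule: 16 min reaction at room temperature; Measured by: red resorufin fluorescence at 544/590 nm excitation/emission.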
# PfGluPho inh = PfG6PD (Plasmodium falciparum) enzyme inhibition. PfGluPho enzyme, NADPH resazurin-diaphorase fluorescence. inhibition, % at 20 µM. hit rate 0.78% among 350,000. AID 504690;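 active = inhibition reaching at least a set limit at 20 µM in the primary screen, cut at about 59% in these data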;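 also: 0% = DMSO wells with substrate and 100% = DMSO wells lacking glucose-6-phosphate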
# The depositor's hits bear a star; . = no result given. Rule as the data show it, unless noted: active = inhibition above about 50%; inactive = the rest.
SMILES,Diaphorase inh,Lmaj promast,DTT redox prof,G6PDH CS,Diaphorase act,PfGluPho inh
S=C(NCc1ccco1)N1CCN(c2ccccc2Cl)CC1,2.7,-9.4,-0.2,2.2,1,4.3
COc1ccc(C(=S)N2CCN(C)CC2)cc1Br,1.5,92.3*,0.0,3.7,1,-16.5
COC(=O)c1ccc(CNC(=O)Cn2cnc(C(=O)Nc3ccc(C)c(C)c3)n2)cc1,.,.,.,.,.,9.1
O=C1C=CC(=O)N1CCCCCCN1C(=O)C=CC1=O,1.9,-3.9,0.2,-6.7,1,95.0*
COCCCN(C(=O)Nc1cccc(Cl)c1)C(C)c1ccccn1 (stereo not given),4.9,6.8,3.1,1.5,1,3.0
CCn1c(SCC(=O)c2ccc3c(c2)Cc2ccccc2-3)nnc1-c1ccc(N)cc1,-5.4,-3.5,4.0,9.9,1.1,0.2
CCC(C)[C@H](NC(=O)N1CCC(C)CC1)C(=O)OC (stereo not given in full),.,.,.,.,.,6.4
COc1ccccc1NC(=O)NNC(=O)CCN1CCOCC1,.,.,.,.,.,3.6
CC(C)(C)c1ccc(C(=O)NCC(=O)NCc2ccccn2)cc1,.,.,.,.,.,10.4
CC(Nc1ccccc1)c1cc(Cl)ccc1O (stereo not given),20.2,96.0*,1.3,6.9,0.8,3.7
CC1Cc2ccccc2N1C(=O)CSc1nnc2n1C(C)(C)Cc1ccccc1-2 (stereo not given),14.9,52.3*,0.6,-1.1,0.9,18.2
O=C(Nc1ccccc1-c1ccccc1)C12CC3CC(CC(C3)C1)C2,11.1,88.5*,0.9,8.2,0.9,9.3
FC(F)(F)c1cc(-c2ccc(Cl)cc2)nc(NCc2cccnc2)n1,7.7,-0.6,1.0,2.7,0.9,22.0
O=C(Nc1ncccc1Cl)c1ccccc1F,8.9,72.2*,1.1,-2.0,0.9,-15.0
COc1cccc(CNC23CC4CC(CC(C4)C2)C3)c1OCc1ccccc1,8.4,91.6*,-0.5,1.8,0.9,6.7
COC(=O)c1ccccc1NC(=S)NC(NC(=O)c1ccco1)C(Cl)(Cl)Cl (stereo not given),20.7,20.0,1.6,6.1,0.8,4.2
CCCOc1ccc(N2C(=O)CC(N(Cc3ccc(OC)cc3)C(=S)Nc3ccccc3)C2=O)cc1 (stereo not given),12.5,68.5*,-0.2,4.2,0.9,8.6
CCOCCOC(=O)COc1ccc2c(-c3ccccc3)cc(=O)oc2c1,10.6,-6.8,-0.1,2.2,0.9,-6.8
O=S(=O)(Nc1ccc(Cl)cc1)c1ccc2c(c1)CCO2,.,.,.,.,.,-18.1
O=C(CSc1nnc(C2COc3ccccc3O2)o1)N1CCN(c2ccccc2)CC1 (stereo not given),-10.4,-7.9,-2.0,-1.5,1.1,5.7
COc1ccc(CN(Cc2ccccn2)S(=O)(=O)c2ccc(-n3cnnn3)cc2)cc1,26.2,8.7,2.4,-1.1,0.7,23.8
COc1ccc(Nc2nc(OC)nc(OC)n2)cc1,.,.,.,.,.,-12.5
COc1ccc(C(=O)CCN2CCN(c3ccc(OC)cc3)CC2)cc1,.,.,.,.,.,-2.7
O=C(Nc1nc(-c2ccccn2)cs1)C1CC(=O)N(c2ccc3c(c2)OCCO3)C1 (stereo not given),28.7,100.1*,0.6,35.4,0.7,-12.6
O=C(NC1CCCCC1)C(c1cccnc1)N(C(=O)c1ccc(Cl)nc1)C1CCCCC1 (stereo not given),-10.0,55.5*,-1.5,0.9,1.1,7.2
SMILES,Diaphorase inh,Lmaj promast,DTT redox prof,G6PDH CS,Diaphorase act,PfGluPho inh
COn1c(C)c(C(C)=O)c2c3nonc3ccc21,53.2*,-0.6,2.6,42.0,0.5,7.0
COc1ccc2[nH]c(=O)c(CN(Cc3ccco3)Cc3nnnn3Cc3ccccc3)cc2c1,-9.6,1.5,0.9,8.7,1.1,15.7
Cc1cccc(C(=O)NC(NC(=S)Nc2ccc(S(N)(=O)=O)cc2)C(Cl)(Cl)Cl)c1 (stereo not given),19.7,54.4*,0.3,14.5,0.8,18.8
O=C(N/N=C/c1ccc(O)cc1O)/C(=C/c1ccccc1)CCO,18.7,98.0*,-0.5,-11.9,0.8,-27.0
Cn1ccnc1SCC(=O)Nc1cc(S(=O)(=O)N2CCOCC2)ccc1Cl,8.4,61.7*,-0.2,-0.6,0.9,2.1
N#C/C(=C\c1cccc(O)c1)c1nc2ccccc2o1,.,.,.,.,.,-8.1
CCC(C)(C)n1nnnc1C(c1ccc2ncccc2c1)N1CCN2CCCC2C1 (stereo not given),-4.1,69.7*,3.2,1.6,1,4.3
Cc1ccc(S(=O)(=O)Nc2ccccc2CNc2ncc(Br)cc2Br)cc1,22.9,100.0*,-0.6,0.9,0.8,6.5
Fc1ccc(C2=NN(c3ccccc3)C(c3ccco3)C2)cc1 (stereo not given),-1.4,2.4,-1.2,3.7,1,24.4
CCCCOC(=O)C1=C(C)Nc2ncnn2C1c1cccc(OC)c1 (stereo not given),16.3,61.4*,1.2,6.4,0.8,27.8
Cc1cc(C)cc(NC(=O)C(Sc2ncnc3ccccc23)c2ccccc2)c1 (stereo not given),18.2,57.3*,-0.2,3.5,0.8,-7.2
CCC(C)(C)n1nnnc1C(c1ccc(C)cc1)N1CCN(Cc2cccnc2)CC1 (stereo not given),10.6,21.9,2.1,9.2,0.9,-0.6
CC(C)Cc1ccc(C(C)CC2=CCC(CN(C)C)C2=O)cc1 (stereo not given),.,.,.,.,.,48.0
COc1ccc(-c2sc(NC(=O)c3ccc(C)cc3)nc2-c2ccc([N+](=O)[O-])cc2)cc1,6.2,-0.3,2.9,14.9,0.9,-13.5
COCC(C)n1c(C)cc(C(=O)CSc2nc3ccccc3c(=O)[nH]2)c1C (stereo not given),20.8,-8.2,1.4,2.8,0.8,-5.7
O=C(Nc1cccc(Cl)c1)c1ccccc1,.,.,.,.,.,8.0
Cc1ccc(SCc2cc(=O)[nH]c(Nc3nc(C)c4ccc(C)cc4n3)n2)cc1,22.0,35.3,-0.6,-21.8,0.8,1.1
CN1CCN(NC(=O)c2ccc(Cl)s2)CC1,2.1,-5.0,-0.1,0.9,1,-3.1
COc1ccc(Nc2ccc([N+](=O)[O-])cc2[N+](=O)[O-])cc1,32.3,8.1,-0.6,6.0,0.7,-9.3
Cc1cc(C(=O)c2cnc(/N=C/N(C)C)s2)cc(C)c1O,8.5,-3.4,1.4,-0.8,0.9,6.5
COc1ccc(NC(=O)CN(c2ccc([N+](=O)[O-])cc2)S(=O)(=O)c2ccccc2)c(OC)c1,24.0,74.7*,0.3,-3.2,0.8,10.5
CC(C)OP(=O)(OC(C)C)C(Nc1ccccc1)c1ccccc1C(F)(F)F (stereo not given),24.1,94.5*,-0.3,9.2,0.8,16.4
